Test results: ChEMBL document CHEMBL1275484, “Rifampin and rifaximin resistance in clinical isolates of Clostridium difficile” (Antimicrob Agents Chemother, 2008)
In brackets after ≈: the same amount, converted by molar mass.

Key:
Type in all cases: functional
[1] = tested on: Clostridioides difficile; experiment: Antimicrobial activity against Clostridium difficile isolate 13 by Etest
Outline: (§1)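 Rifampin MIC by Etest strip on brucella blood agar, run per the strip maker's instructions. Isolates were HindIII REA-typed clinical C. difficile.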

[2] = tested on: Clostridioides difficile; experiment: Antimicrobial activity against Clostridium difficile isolate 58 by agar dilution method
Outline: (§2)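 CLSI reference agar dilution method for anaerobes, with endpoints read per guideline M11-A7. Rifaximin was dissolved in methanol, diluted in 0.1 M phosphate buffer (pH 7.4) with 0.45% SDS, and tested at 0.0009–256 μg/ml. Rifampin was dissolved in methanol, diluted in water, and tested at 0.00001–256 μg/ml. C. difficile ATCC […] served as control. Isolates were typed by HindIII REA.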

[3] = tested on: Clostridioides difficile; experiment: Antimicrobial activity against Clostridium difficile isolate 31 by agar dilution method
Outline: (§3)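 MIC by CLSI reference agar dilution for anaerobes, with endpoints read per M11-A7 and C. difficile […] as control. Rifaximin was dissolved in methanol, diluted in 0.1 M phosphate buffer pH 7.4 plus 0.45% SDS, and tested at 0.0009–256 μg/ml. Rifampin was dissolved in methanol, diluted in water, and tested at 0.00001–256 μg/ml.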

[4] = tested on: Clostridioides difficile; experiment: Antimicrobial activity against Clostridium difficile isolate 43 by Etest
Outline: (§4)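 Rifampin Etest strips were run on brucella blood agar following the manufacturer's instructions to give an MIC. Clinical isolates were typed by HindIII REA.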

[5] = tested on: Clostridioides difficile; experiment: Antimicrobial activity against Clostridium difficile isolate 55 by agar dilution method; outline: as §2
[6] = tested on: Clostridioides difficile; experiment: Antimicrobial activity against Clostridium difficile isolate 39 by Etest; outline: as §4
[7] = tested on: Clostridioides difficile; experiment: Antimicrobial activity against Clostridium difficile isolate 5 by Etest; outline: as §4
[8] = tested on: Clostridioides difficile; experiment: Antimicrobial activity against Clostridium difficile isolate 27 by agar dilution method; outline: as §3
[9] = tested on: Clostridioides difficile; experiment: Antimicrobial activity against Clostridium difficile isolate 41 by Etest; outline: as §4
[10] = tested on: Clostridioides difficile; experiment: Antimicrobial activity against Clostridium difficile isolate 30 by Etest; outline: as §1
[11] = tested on: Clostridioides difficile; experiment: Antimicrobial activity against Clostridium difficile isolate 59 by agar dilution method; outline: as §2

CO[C@H]1/C=C/O[C@@]2(C)Oc3c(C)c(O)c4c(O)c(c(/C=N/N5CCN(C)CC5)c(O)c4c3C2=O)NC(=O)/C(C)=C\C=C\[C@H](C)[C@H](O)[C@@H](C)[C@@H](O)[C@@H](C)[C@H](OC(C)=O)[C@@H]1C [RIFAMPIN]
MIC [1]: < 2 ng/mL
MIC [2]: 0.9 ng/mL (≈ 1.09 nM)
MIC [3]: 0.9 ng/mL (≈ 1.09 nM)
MIC [4]: < 2 ng/mL
MIC [5]: 0.9 ng/mL (≈ 1.09 nM)
MIC [6]: < 2 ng/mL
MIC [7]: < 2 ng/mL
MIC [8]: 0.4 ng/mL (≈ 0.486 nM)
MIC [9]: < 2 ng/mL
MIC [10]: < 2 ng/mL
MIC [11]: 0.9 ng/mL (≈ 1.09 nM)
